Measured values taken from ChEMBL document CHEMBL1165943, “Design and synthesis of new anticancer pyrimidines with multiple-kinase inhibitory effect” (Bioorg Med Chem, 2010).

How the values were obtained:
Type in all cases: functional
HL-60(TB) = experiment: Cytotoxicity against human HL-60(TB) cells assessed as cell growth at 10 uM; conditions: Homo sapiens, HL-60; read-out: Activity
Summary of the method: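 Single-concentration 10 µM screen of HL-60(TB) within the 60-line panel, grown in RPMI 1640 with 5% FBS. The drug from DMSO stock is incubated 48 h at 37 °C, settled cells are TCA-fixed and SRB-stained, and absorbance is read at 515 nm. Percent growth is reported, and inhibition % is taken as 100 minus growth %.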

K562 = experiment: Cytotoxicity against human K562 cells assessed as cell growth at 10 uM; conditions: Homo sapiens, K562; read-out: Activity
Summary of the method: (§1)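 Single-dose screen at 10 μM across the 60-cell-line panel. Cells grown in RPMI 1640 with 5% FBS and 2 mM L-glutamine, seeded at 5,000–40,000 cells/well according to doubling time, and treated 24 h later. Exposure lasted 48 h at 37 °C, 5% CO₂. Adherent cells were fixed with cold TCA, suspension cells were fixed settled, and both were stained with SRB and read at 515 nm. Growth % was recorded, with inhibition % = 100 − growth %.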

MOLT-4 = experiment: Cytotoxicity against human MOLT4 cells assessed as cell growth at 10 uM; conditions: Homo sapiens, MOLT-4; read-out: Activity; summary of the method: as §1
EKVX = experiment: Cytotoxicity against human EKVX cells assessed as cell growth at 10 uM; conditions: Homo sapiens, EKVX; read-out: Activity
Summary of the method: (§2)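 Single-concentration screen at 10 μM across the 60-cell-line panel (nine tissue types); growth percentage recorded per cell line, with inhibition taken as 100 minus growth percentage.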

NCI-H226 = experiment: Cytotoxicity against human NCI-H226 cells assessed as cell growth at 10 uM; conditions: Homo sapiens, NCI-H226; read-out: Activity; summary of the method: as §1
NCI-H23 = experiment: Cytotoxicity against human NCI-H23 cells assessed as cell growth at 10 uM; conditions: Homo sapiens, NCI-H23; read-out: Activity; summary of the method: as §1
NCI-H322M = experiment: Cytotoxicity against human NCI-H322M cells assessed as cell growth at 10 uM; conditions: Homo sapiens, NCI-H322M; read-out: Activity; summary of the method: as §1
NCI-H460 = experiment: Cytotoxicity against human NCI-H460 cells assessed as cell growth at 10 uM; conditions: Homo sapiens, NCI-H460; read-out: Activity; summary of the method: as §1
NCI-H522 = experiment: Cytotoxicity against human NCI-H522 cells assessed as cell growth at 10 uM; conditions: Homo sapiens, NCI-H522; read-out: Activity; summary of the method: as §1
HCC 2998 = experiment: Cytotoxicity against human HCC2998 cells assessed as cell growth at 10 uM; conditions: Homo sapiens, HCC 2998; read-out: Activity; summary of the method: as §2
HCT-116 = experiment: Cytotoxicity against human HCT116 cells assessed as cell growth at 10 uM; conditions: Homo sapiens, HCT-116; read-out: Activity; summary of the method: as §2
HCT-15 = experiment: Cytotoxicity against human HCT15 cells assessed as cell growth at 10 uM; conditions: Homo sapiens, HCT-15; read-out: Activity; summary of the method: as §2
KM12 = experiment: Cytotoxicity against human KM12 cells assessed as cell growth at 10 uM; conditions: Homo sapiens, KM12; read-out: Activity; summary of the method: as §1
SF-268 = experiment: Cytotoxicity against human SF268 cells assessed as cell growth at 10 uM; conditions: Homo sapiens, SF-268; read-out: Activity; summary of the method: as §1
SF-295 = experiment: Cytotoxicity against human SF295 cells assessed as cell growth at 10 uM; conditions: Homo sapiens, SF-295; read-out: Activity; summary of the method: as §1
SF-539 = experiment: Cytotoxicity against human SF539 cells assessed as cell growth at 10 uM; conditions: Homo sapiens, SF-539; read-out: Activity; summary of the method: as §1
U-251 = experiment: Cytotoxicity against human U251 cells assessed as cell growth at 10 uM; conditions: Homo sapiens, U-251; read-out: Activity; summary of the method: as §1
LOX IMVI = experiment: Cytotoxicity against human LOXIMVI cells assessed as cell growth at 10 uM; conditions: Homo sapiens, LOX IMVI; read-out: Activity; summary of the method: as §1
Malme-3M = experiment: Cytotoxicity against human MALME-3M cells assessed as cell growth at 10 uM; conditions: Homo sapiens, Malme-3M; read-out: Activity; summary of the method: as §1
SK-MEL-5 = experiment: Cytotoxicity against human SK-MEL-5 cells assessed as cell growth at 10 uM; conditions: Homo sapiens, SK-MEL-5; read-out: Activity; summary of the method: as §1
UACC-257 = experiment: Cytotoxicity against human UACC257 cells assessed as cell growth at 10 uM; conditions: Homo sapiens, UACC-257; read-out: Activity; summary of the method: as §1
OVCAR-3 = experiment: Cytotoxicity against human OVCAR-3 cells assessed as cell growth at 10 uM; conditions: Homo sapiens, OVCAR-3; read-out: Activity; summary of the method: as §1
OVCAR-4 = experiment: Cytotoxicity against human OVCAR4 cells assessed as cell growth at 10 uM; conditions: Homo sapiens, OVCAR-4; read-out: Activity; summary of the method: as §1
OVCAR-5 = experiment: Cytotoxicity against human OVCAR5 cells assessed as cell growth at 10 uM; conditions: Homo sapiens, OVCAR-5; read-out: Activity; summary of the method: as §1
OVCAR-8 = experiment: Cytotoxicity against human OVCAR8 cells assessed as cell growth at 10 uM; conditions: Homo sapiens, OVCAR-8; read-out: Activity; summary of the method: as §1
SK-OV-3 = experiment: Cytotoxicity against human SKOV3 cells assessed as cell growth at 10 uM; conditions: Homo sapiens, SK-OV-3; read-out: Activity; summary of the method: as §1
786-0 = experiment: Cytotoxicity against human 786-0 cells assessed as cell growth at 10 uM; conditions: Homo sapiens, 786-0; read-out: Activity; summary of the method: as §2
A498 = experiment: Cytotoxicity against human A498 cells assessed as cell growth at 10 uM; conditions: Homo sapiens, A498; read-out: Activity; summary of the method: as §2
ACHN = experiment: Cytotoxicity against human ACHN cells assessed as cell growth at 10 uM; conditions: Homo sapiens, ACHN; read-out: Activity; summary of the method: as §2
CAKI-1 = experiment: Cytotoxicity against human Caki1 cells assessed as cell growth at 10 uM; conditions: Homo sapiens, CAKI-1; read-out: Activity; summary of the method: as §2
TK-10 = experiment: Cytotoxicity against human TK10 cells assessed as cell growth at 10 uM; conditions: Homo sapiens, TK-10; read-out: Activity; summary of the method: as §1
UO-31 = experiment: Cytotoxicity against human UO31 cells assessed as cell growth at 10 uM; conditions: Homo sapiens, UO-31; read-out: Activity; summary of the method: as §1
PC-3 = experiment: Cytotoxicity against human PC3 cells assessed as cell growth at 10 uM; conditions: Homo sapiens, PC-3; read-out: Activity; summary of the method: as §1
DU-145 = experiment: Cytotoxicity against human DU145 cells assessed as cell growth at 10 uM; conditions: Homo sapiens, DU-145; read-out: Activity; summary of the method: as §2
BT-549 = experiment: Cytotoxicity against human BT549 cells assessed as cell growth at 10 uM; conditions: Homo sapiens, BT-549; read-out: Activity; summary of the method: as §2
MDA-MB-468 = experiment: Cytotoxicity against human MDA-MB-468 cells assessed as cell growth at 10 uM; conditions: Homo sapiens, MDA-MB-468; read-out: Activity; summary of the method: as §1
[1] = Growth inhibition of human NCI60 cells at 10 uM after 48 hrs by sulforhodamine B assay relative to control; conditions: Homo sapiens, NCI60, 48 h; read-out: GI
Summary of the method: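 Single 10 µM dose across the 60-line panel for 48 h, with the same culture, TCA fixation and SRB 515 nm read-out. Inhibition % = 100 − growth %, given as the mean over the 60 cell lines.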

Row | Structure (SMILES) | growth at 10 µM (HL-60(TB)) [%] | growth at 10 µM (K562) [%] | growth at 10 µM (MOLT-4) [%] | growth at 10 µM (EKVX) [%] | growth at 10 µM (NCI-H226) [%] | growth at 10 µM (NCI-H23) [%] | growth at 10 µM (NCI-H322M) [%] | growth at 10 µM (NCI-H460) [%] | growth at 10 µM (NCI-H522) [%] | growth at 10 µM (HCC 2998) [%] | growth at 10 µM (HCT-116) [%] | growth at 10 µM (HCT-15) [%] | growth at 10 µM (KM12) [%] | growth at 10 µM (SF-268) [%] | growth at 10 µM (SF-295) [%] | growth at 10 µM (SF-539) [%] | growth at 10 µM (U-251) [%] | growth at 10 µM (LOX IMVI) [%] | growth at 10 µM (Malme-3M) [%] | growth at 10 µM (SK-MEL-5) [%] | further results
1 | CC(=O)Nc1cccc(-c2ccc(-c3ccnc(NC(=O)Nc4cc(C(F)(F)F)cc(C(F)(F)F)c4)n3)cn2)c1.Cl | 60.1 | 34.8 | 53.3 | 69.2 | 59.8 | -6.37 | 41.8 | 34.5 | 8.5 | 70.7 | 50.5 | 60.3 | 72.7 | 83.6 | 49 | 75.6 | -25.4 | 49.4 | 52.3 | -25.5 | growth at 10 µM (UACC-257): 50.5%; growth at 10 µM (OVCAR-3): 67.8%; growth at 10 µM (OVCAR-4): 7.08%; growth at 10 µM (OVCAR-5): 93.5%; growth at 10 µM (OVCAR-8): 27.9%; growth at 10 µM (SK-OV-3): 83.1%; growth at 10 µM (786-0): 69.8%; growth at 10 µM (A498): 59%; growth at 10 µM (ACHN): 60.5%; growth at 10 µM (CAKI-1): 50.9%; growth at 10 µM (TK-10): 76%; growth at 10 µM (UO-31): 54.7%; growth at 10 µM (PC-3): 56.2%; growth at 10 µM (DU-145): 89.2%; growth at 10 µM (BT-549): 47.3%; growth at 10 µM (MDA-MB-468): -30.3%; inhibition of growth at 10 µM [1]: 50.9%
2 | CC(=O)c1ccc(-c2ccc(-c3ccnc(Nc4cc(C(F)(F)F)cc(C(F)(F)F)c4)n3)cn2)cc1 | 107 | 98.5 | 91 | 113 | 100 | 96.5 | 103 | 106 | 102 | 104 | 92.9 | 110 | 114 | 106 | 110 | 89.7 | 101 | 97.8 | 124 | 101 | growth at 10 µM (UACC-257): 102%; growth at 10 µM (OVCAR-3): 119%; growth at 10 µM (OVCAR-4): 94.6%; growth at 10 µM (OVCAR-5): 109%; growth at 10 µM (OVCAR-8): 96.7%; growth at 10 µM (SK-OV-3): 93.5%; growth at 10 µM (786-0): 105%; growth at 10 µM (A498): 97.4%; growth at 10 µM (ACHN): 103%; growth at 10 µM (CAKI-1): 97.4%; growth at 10 µM (TK-10): 106%; growth at 10 µM (UO-31): 79.3%; growth at 10 µM (PC-3): 89.8%; growth at 10 µM (DU-145): 114%; growth at 10 µM (BT-549): 99.8%; growth at 10 µM (MDA-MB-468): 106%; inhibition of growth at 10 µM [1]: -2.21%
3 | Cc1ccc(Nc2nc(C)cc(-c3cccnc3)n2)c(C)c1 | 98.5 | 85.8 | 91.4 | 96.1 | 94.8 | 90.9 | 100 | 95.7 | 90.6 | 101 | 95.2 | 99.7 | 98.7 | 96.4 | 98.3 | 89.7 | 92.2 | 102 | 107 | 89.8 | growth at 10 µM (UACC-257): 100%; growth at 10 µM (OVCAR-3): 105%; growth at 10 µM (OVCAR-4): 102%; growth at 10 µM (OVCAR-5): 106%; growth at 10 µM (OVCAR-8): 94.2%; growth at 10 µM (SK-OV-3): 104%; growth at 10 µM (786-0): 93.2%; growth at 10 µM (A498): 96.1%; growth at 10 µM (ACHN): 108%; growth at 10 µM (CAKI-1): 88.8%; growth at 10 µM (TK-10): 118%; growth at 10 µM (UO-31): 86.9%; growth at 10 µM (PC-3): 91.7%; growth at 10 µM (DU-145): 99.5%; growth at 10 µM (BT-549): 95.9%; growth at 10 µM (MDA-MB-468): 72.8%; inhibition of growth at 10 µM [1]: 3.91%
